# Laboratory results published in ChEMBL document CHEMBL4513216, “Probing the Open Global Health Chemical Diversity Library for Multistage-Active Starting Points for Next-Generation Antimalarials” (ACS Infect Dis, 2020).
# Assay: Toxicity liver stage against HepG2, at 10uM
# Type: cell-based
# Set-up: test concentration 10 uM, cell line HepG2-A16-CD81EGFP
# Conditions: human, HepG2-A16-CD81EGFP cells; read-out: INHIBITION
# Summary of the method: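 Uninfected HepG2-A16-CD81EGFP cells, 3 × 10^3 per well, 1536-well, plated on prespotted compound at 10 μM final, parasite-free screening media added to match infected plates; puromycin 10 μM positive, DMSO 0.5% negative; run in parallel with 48 h PbLuc assay at 37 °C, 5% CO2; viability by CellTiter-Glo luminescence, normalized to controls.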
row,SMILES,cytotoxicity at 10 µM [%]
1,COc1ccc(NC(=O)NC(C)Cc2ccco2)cn1 (stereo not given),-3.54
2,CN(CCC1CCOCC1)C(=O)C1CCC(=O)N(Cc2ccccn2)C1 (stereo not given),-2.06
3,O=C(NCc1ccccc1)[C@H]1C[C@H]2CN(C(=O)NC3CCCC3)C[C@@H]1O2,2.17
4,Fc1cnc(N2C[C@@H]3COC[C@]3(COc3ccccn3)C2)nc1,-5.43
5,CC(C)(C)c1csc(CNC(=O)C2NCCc3[nH]cnc32)n1 (stereo not given),-2.65
6,CC(C)n1cc(S(=O)(=O)N2CCSCC2)cn1,6.64
7,CC(O)CN1CCC(=O)N(Cc2ccccc2)Cc2ccccc21 (stereo not given),-3.37
8,Cc1cc(C)n(CC2CN(CC(=O)NC3CCCCC3)CCO2)n1 (stereo not given),-5.17
9,Cc1[nH]ncc1CCCNC(=O)N1CCCC(c2nncn2C)C1 (stereo not given),-7.58
10,CCOc1ncccc1NC(=O)Nc1c(C)nn(C(C)C)c1C,17.8
11,Fc1ccc(-n2cccn2)c(CN2CCCCC2CCn2ccnc2)c1 (stereo not given),-11.3
12,CC(=O)N1CCC2(CC1)CN(C(C)=O)CC21CCNC1=O (stereo not given),-2.69
13,Cn1[nH]c(C2CC2)c(-c2ccc3c(c2)OCO3)c1=N,-47.5
14,Cc1ccc2[nH]c(C3CCN(C)CC3)nc2c1,6.79
15,Cc1n[nH]c(C)c1S(=O)(=O)N(C)Cc1nn(C)c(Cl)c1Cl,0.303
16,O=C(c1ccoc1)N1CCCn2cnc(COCC3CC3)c2C1,2.47
17,CCn1c(Cn2ccnc2)nnc1C1CCN(Cc2ccc(C)o2)CC1,-2.28
18,Cc1nn(CCO)c(C)c1CNC1CCc2c(F)cccc21 (stereo not given),4.59
19,O=C(CCC(=O)N1CCOCC1c1ccccc1)c1cccs1 (stereo not given),-1.26
20,Cc1ccc(C(C)(O)CNC(=O)c2scnc2C)o1 (stereo not given),-1.42
21,CCn1ccnc1CN1CCCN(C(=O)c2cccc(C#N)c2)CC1,-12.2
22,c1cnc(N2CCC3(COCc4cnc(-c5cccnc5)nc43)C2)nc1 (stereo not given),2.57

row,SMILES,cytotoxicity at 10 µM [%]
1,Cn1nc2c(cc1=O)CN(Cc1nc(C3CC3)no1)CC2,-10.8
2,O=C(NC[C@@H]1CCCO1)c1cccnc1N1CCCC1c1ccccc1 (stereo not given in full),3.95
3,CCc1nccn1-c1cccc(C2CCN(C(=O)COC)CC2)n1,-14.9
4,CCn1ccnc1CN1C[C@@H](NC(=O)C2CC2)[C@H](c2ccc(C)cc2)C1,2.63
5,Cn1ccnc1CN1CCN(Cc2cc(C#N)ccc2F)CC1,-4.52
6,O=C(Nc1cnc(Oc2ccccc2)nc1)C1CC1,0.174
7,COc1cccc(CN(C)C(=O)CN2CCN(c3nccn3C)CC2)c1,14.3
8,CC(O)(CNC(=O)NCc1cccc(-n2cncn2)c1)c1ccco1 (stereo not given),15
9,O=C(c1cncc(Br)c1)N1CCC(O)(Cn2ccc3ccncc32)CC1,2.44
10,CC(=O)N1[C@H](CN(C)C)C[C@@H]2CN(C(=O)c3ccsc3)CC[C@@H]21,-0.744
11,CCCN(Cc1cccnc1)C1CC(C)(C)NC(C)(C)C1,-4.47
12,Cn1cccc1C(=O)N1CCCC2(CCN(CCN3CCCC3)C2=O)C1 (stereo not given),-10.8
13,CCOC(=O)[C@H]1CNC[C@@H]1C(F)(F)F,7.06
14,Nc1cccc(C2CN(C(=O)CN3CCOCC3)CCO2)n1 (stereo not given),-8.83
15,Cc1ccc(S(=O)(=O)NCc2[nH]ncc2Br)cc1C,5.23
16,Cc1cc(CN2CC[C@H]3C[C@H](C)O[C@@H]3C2)no1,-1.42
17,CCn1ncc2c1C(COC)N(C(=O)c1ccsc1)CC2 (stereo not given),-101
18,CNC(=O)c1ccc2c(c1O)OC(C)(C)C2,-6.08
19,COCc1noc(-c2ccc(N3CCCCC3COC)nc2)n1 (stereo not given),1.69
20,COc1cccc(CN2CCCC2c2cncc(Nc3nncs3)n2)c1 (stereo not given),4.73
21,COc1ccc(F)cc1C(=O)N1C[C@@H]2CC[C@H]1CN(c1ncccn1)C2,4.24
22,COc1nn(C)c2c1CCCN(C(=O)c1ccc3c(c1)OCO3)C2,13.1

row,SMILES,cytotoxicity at 10 µM [%]
1,Cn1cc(CN(Cc2cccc(-n3cccn3)c2)C2CC2)cn1,-15.4
2,c1cn(Cc2nnc(C3CCN(C4CCCCC4)CC3)n2C2CC2)cn1,-6.79
3,O=C1OC2(CCN(CC3CCCO3)CC2)CN1CCc1ccccc1 (stereo not given),-6.21
4,COc1cccc(CC(=O)N2CC[C@@H](OC)[C@@H]2Cc2cccnc2)c1,3.71
5,COc1ccccc1N1CCN(CC[C@H](O)c2ccccc2)CC1=O,-0.081
6,Cc1noc(CN2CCCC(Cn3nc(C)nc3C)C2)n1 (stereo not given),-5.04
7,Cc1cc(C2CCCN2Cc2ccc(S(=O)(=O)N(C)C)o2)on1 (stereo not given),-4.11
8,O=C(c1cncc2ccccc12)N1CCC[C@@H]1CO,2.37
9,CCOc1ncccc1NC(=O)N1CCc2ccccc2C1,-8.62
10,CCO[C@H]1CC[C@H]2[C@H]1OCCN2C(=O)c1nn(C)c2ccccc12,7.28
11,Cc1cc(NC(=O)CN2CCCC2c2noc(C(C)C)n2)no1 (stereo not given),-14.3
12,O=S(=O)(NCC1CCN(CCN2CCOCC2)C1)c1ccccc1F (stereo not given),-57.9
13,Cc1cccnc1CN1CC[C@H](Oc2cccc(F)c2)[C@@](C)(O)C1,-5.77
14,CNC(=O)c1ccc(C2CN(C(=O)c3cnn(C)c3)CCO2)nc1 (stereo not given),-24.2
15,COc1ncccc1C(=O)N1CC[C@H]2C[C@H](c3noc(C)n3)O[C@@H]2C1,5.31
16,O=C(NCC1Cn2nnc(-c3ccncc3)c2CO1)c1ccc[nH]1 (stereo not given),1.6
17,CCN1CC(C(=O)NCc2cccc(SC)c2)CC1=O (stereo not given),4.68
18,Cc1ccc(C(=O)NCc2ccc(N3CCNC(=O)C3)c(F)c2)cc1,-3.31
19,O=C(NCCN1C(=O)c2ccccc2C1=O)c1scnc1Cl,-12.3
20,Cn1nccc1C(=O)N1C[C@@H]2CC[C@H](Oc3cccc(F)c3)[C@@H]2C1,-13.8
21,N#Cc1ccc(CN2C[C@@H]3OCC(=O)N[C@@H]3C2)cc1,-3.01
22,CC(C)c1nnc(N2C[C@@H](CN(C)CCO)[C@@H](CO)C2)s1,-2.48

row,SMILES,cytotoxicity at 10 µM [%]
1,CC(NCc1cccc(Cl)c1)c1ccc(OCC(=O)NC2CC2)cc1 (stereo not given),-12.2
2,O=C(NCCN1CCOCC1)c1cc(Cl)c2c(c1)OCCCO2,-5.29
3,Cc1nn(C)c(C)c1C1CCCN1C(=O)CCNS(C)(=O)=O (stereo not given),-26
4,O=C(c1cc(-c2ccn(CC3CC3)n2)n2ccccc12)N1CCOCC1,9.76
5,CN(C)c1cc(CNC(=O)c2c(F)cccc2F)ccn1,-18.1
6,COc1ncc(CN2CCC3(CCCN(CC4CCC4)C3)C2)cn1 (stereo not given),-1.95
7,CC(C)(NCC(=O)NC(=O)NC1CC1)c1ccc2c(c1)OCO2,-1.27
8,CCc1nc(-c2cncnc2C2CCNC2)no1 (stereo not given),1.45
9,O=C(CS(=O)(=O)CC1CCCCC1)NC1CCCCNC1=O (stereo not given),-10.6
10,O=C(Nc1cccc(N2CCN(CC3CC3)CC2)c1)N1CCCC1,0.441
11,COc1ccc(CNC(=O)NC(C)(CO)C2CC2)c(C(F)(F)F)c1 (stereo not given),8.48
12,COc1ccc(F)cc1C[S+]([O-])CC(=O)NCC(C)C (stereo not given),-5.95
13,COCCN1CCc2cc(C(=O)O)c(-c3ccoc3)nc2CC1,-75.6
14,CN(Cc1ccc2c(c1)OCO2)C(=O)Cn1cccnc1=O,-3.96
15,CN(Cc1ccccn1)C1COC2(CCN(Cc3nccs3)CC2)C1 (stereo not given),-16.2
16,CCc1c(C)[nH]c(C(C)(C)N)nc1=O,-11
17,O=C(NCC1(N2CCOCC2)CCSC1)Nc1ccccn1 (stereo not given),8.64
18,Cc1cccnc1NC(=O)c1ccc(F)c(S(=O)(=O)N2CCC2)c1,4.5
19,CN1[C@@H](C(=O)NCC2CC2)C[C@H]2CN(Cc3cccc(C#N)c3)C[C@H]21,-8.22
20,COCC1CC2(CCN(c3cccc(C)n3)CC2)CN1c1ncccn1 (stereo not given),-108
21,Cc1nc(N2CCCC2)ncc1-c1cc(O)nc(N2CCN(C)CC2)n1,2.6
22,CCc1noc(C(C)SCCS(C)(=O)=O)n1 (stereo not given),5.5

row,SMILES,cytotoxicity at 10 µM [%]
1,CCOc1ccccc1-c1noc(CN2CCOC(CN(C)C)C2)n1 (stereo not given),-5
2,CC(O)(CNC(=O)c1c(F)cccc1Cl)C1CC1 (stereo not given),-8.87
3,Cc1noc(C(C)N2CCN(c3ccc(C#N)cn3)CC2)n1 (stereo not given),-0.871
4,CNc1nc(CNC(=O)Nc2cccc(CN(C)C)c2)cs1,-8.04
5,COc1ncccc1NC(=O)N(Cc1ccccn1)C1CC1,9.11
6,Fc1cnc(N2CC[C@@H]3O[C@@H](COCc4ccccn4)CC[C@@H]32)nc1,1.9
7,Cc1noc(C(C)C)c1C(=O)NCCC(=O)N1CCCCC1,0.632
8,CCSCC(C)NCc1nncn1C1CCCCC1 (stereo not given),15.3
9,Cn1cc(C2CC(=O)NC23CCN(C(=O)Cc2ccccn2)CC3)cn1 (stereo not given),5.06
10,Cc1occc1C(=O)N1CCC2(CC1)CN(c1ccccn1)CCO2,-75.6
11,CCOC(=O)CCNC(=O)N1CCCC(CNC(=O)c2ccco2)C1 (stereo not given),14.9
12,CCS(=O)(=O)Cc1ccn(-c2cccc(F)c2)n1,-0.988
13,CCOc1ncccc1NC(=O)NC1CCN(S(C)(=O)=O)CC1,-7.96
14,O=C(NCCSC1CCCC1)c1c(F)cccc1F,8.74
15,Cc1nn(C)c(N2CCOCC2)c1CNC(C)c1ccco1 (stereo not given),-17.6
16,Cc1cc(NCC(=O)N(C)CC(F)(F)F)c(C(N)=O)cc1F,-2.91
17,CCC(Cn1ccnc1)n1cnc2scc(C)c2c1=O (stereo not given),10.7
18,CN(Cc1cccnc1)C[C@H]1OC[C@@H]2CCN(C(=O)C3CC3)C[C@@H]21,-117
19,Cc1ncccc1C(=O)NCc1ccccc1CN(C)Cc1ccco1,8.35
20,Cc1cc(Cc2ccccc2)cc(C2CCCNC2)n1 (stereo not given),-5.89
21,COCCN(C)C(=O)c1ccccc1-n1cccn1,-4.57
22,COC(=O)CN(C(=O)c1cc(C)c(F)cc1F)c1cccc(C)n1,6.9
